Common to all, as to type: functional, cell-based
Assay [1] deals with PC-12. Nature of the assay: Cytotoxicity against rat PC12 cells at 0.1 to 10 ug/ml by MTT assay. An outline of the steps: (§1)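 MTT viability read-out on L5178Y, HeLa and PC12 cells over 0.1-10 µg/mL, with EC50 values given in µg/mL; a positive control was run alongside. Other details follow an earlier protocol.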
Assay [2] concerns HeLa. Nature of the assay: Cytotoxicity against human HeLa cells at 0.1 to 10 ug/ml by MTT assay. An outline of the steps: as §1
For orientation: Formazan colour is commonly taken as a measure of viable cells.

The subject of assay [3] is L5178Y. Nature of the assay: Cytotoxicity against mouse L5178Y cells at 0.1 to 10 ug/ml by MTT assay. The method, boiled down:
as §1

The test system of assay [4] is PC-12. Nature of the assay: Cytotoxicity against rat PC12 cells by MTT assay. The method, boiled down:
as §1

Assay [5] relates to L5178Y. Nature of the assay: Cytotoxicity against mouse L5178Y cells by MTT assay. The method, boiled down: as §1
Assay [6] has as its system HeLa. Nature of the assay: Cytotoxicity against human HeLa cells by MTT assay. An outline of the steps:
as §1

≈ marks a conversion by molar mass, not a printed value. Calls of active or inactive are those of the source. The rule behind the calls is not given here.

As to `CC(O)C(O)/C=C/C=C/C(=O)O[C@@H]1C=C2COC(=O)[C@]2(O)[C@@]2(C)CCCC(C)(C)[C@H]12` (stereo in doubt; 8), the result with PC-12 [1], in the assay with HeLa [2] and in the assay with L5178Y [3] was inactive.

As for `CC1(C)C[C@H](O)C[C@@]2(C)[C@H]1[C@H](O)C=C1COC(=O)[C@@]12O`, the result in the assay with PC-12 [1], in the assay on HeLa [2] and in the assay with L5178Y [3] was inactive.

Turning to `CC1=CC(=O)[C@H]2C(C)(C)[C@@H](O)CC[C@]2(C)[C@@]1(O)CO`, the result with PC-12 [1], in the assay on HeLa [2] and in the assay with L5178Y [3] was inactive.

As for `CC1(C)CCC[C@@]2(C)[C@H]1[C@H](OC(=O)/C=C/C=C/C(=O)O)C=C1COC(=O)[C@@]12O`, the EC50 (usually the concentration that produces a half-maximal response) in the assay with PC-12 [4] is greater than 10 µg/mL; in the assay with L5178Y [5], 5.3 µg/mL (≈ 13.6 µM); in the assay with HeLa [6], greater than 10 µg/mL.

As for `CC1=CC(=O)[C@H]2C(C)(C)C[C@H](O)C[C@]2(C)[C@@]1(O)CO`, the result with PC-12 [1], in the assay with HeLa [2] and with L5178Y [3] was inactive.

As to `C/C=C/C=C/C=C/C(=O)O[C@@H]1C=C2COC(=O)[C@]2(O)[C@@]2(C)CCCC(C)(C)[C@H]12`, the EC50 is greater than 10 µg/mL with PC-12 [4], 1.9 µg/mL (≈ 4.92 µM) in the assay with L5178Y [5] and 7.5 µg/mL (≈ 19.4 µM) with HeLa [6].

Consider `CC(O)C(O)/C=C/C=C/C(=O)O[C@@H]1C=C2COC(=O)[C@]2(O)[C@@]2(C)CCCC(C)(C)[C@H]12` (stereo in doubt; 9), for which the result in the assay with PC-12 [1], in the assay with HeLa [2] and with L5178Y [3] was inactive.

Consider `CC1=CC(=O)[C@H]2C(C)(C)C[C@H](O)C[C@]2(C)[C@H]1CO`, for which the result in the assay with PC-12 [1], in the assay with HeLa [2] and in the assay with L5178Y [3] was inactive.

Take `CC1(C)CCC[C@@]2(C)[C@H]1[C@H](OC(=O)/C=C/C=C/C=O)C=C1COC(=O)[C@@]12O` [USTUSOLATE E]: the values for the EC50 with PC-12 [4], with L5178Y [5] and with HeLa [6] were 7.2 µg/mL (≈ 19.2 µM), 0.6 µg/mL (≈ 1.6 µM) and 5.9 µg/mL (≈ 15.8 µM), respectively.

As for `CC1=CC(=O)[C@H]2C(C)(C)[C@@H](O)CC[C@]2(C)[C@H]1CO`, the result with PC-12 [1], in the assay on HeLa [2] and in the assay with L5178Y [3] was inactive.

Values taken from ChEMBL document CHEMBL1154305, “Drimane sesquiterpenoids from the fungus Aspergillus ustus isolated from the marine sponge Suberites domuncula” (J Nat Prod, 2009).
